Source: PubChem BioAssay (several laboratories)
SKKanGAS inh: blocks kanamycin growth of S. pyogenes SKKanGAS strain; BacTiter-Glo, 6 h; inhibition, % at 7.5 µM; hit rate 1.3% among 300,000; AID 1662;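 active = mean replicate score, as percent of positive control median, at least 50; inconclusive = mean below 50 but one replicate at or above 50; inactive = mean and every replicate below 50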;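 note: strain carries kanamycin resistance gene driven by streptokinase promoter and grows in 40 µg/ml kanamycin; loss of luminescence reflects streptokinase promoter inhibition or plain growth inhibition; 0% = median of DMSO wells and 100% = positive control at its reference dose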
XBP1 UPR activ: activators of adaptive arm of unfolded protein response (XBP1); CHO-XBP1 luciferase reporter, IRE1-XBP1 UPR activation, luminescence; percent of tunicamycin response, DMSO as zero; activation, % at 20 µM; hit rate 0.33% among 330,000;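 active = versus positive control, 20 µM dose yields 30% or more activation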;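 note: 100% = tunicamycin at 10 µg/mL and 0% = DMSO only wells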
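Material: CHO cell line with stable XBP1 luciferase reporter; buffer or medium: F12 medium containing 10% fetal bovine serum; compound: single point, 20 µM final compound, 1% DMSO; incubation: 6 h treatment, 37 °C; measured by: glow luminescence from Steady-Glo reagent; evaluation: activation, % of tunicamycin; control set: tunicamycin high, DMSO low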
CSC inhib: blocks cancer stem cells; inhibition, % at 7.5 µM; hit rate 1.1% among 300,000; cancer stem cell-like cells viability, luminescence; AID 2717; in the data active = inhibition above about 75%; inconclusive = no clear call, values can overlap the other calls; tested in HMLE shEcad cells
Mdm2 MdmX PPI: disrupts the human Mdm2-MdmX interaction; O15151+Q00987; SaOS-2 split-luciferase Mdm2/MdmX complementation, luminescence; hit rate 3% among 330,000; AID 485346; inhibition, % at 8 µM;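 active = inhibition of at least 50% at 8 µM in the primary screen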
CHOP UPR activ: apoptotic UPR (CHOP) activation. CHO-CHOP luciferase reporter, luminescence; percent of tunicamycin response over DMSO baseline. activation, % at 10 µM. hit rate 0.34% among 330,000. AID 449763;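 active = at 10 µM dose, activation of 40% or more, normalized to positive control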;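 note: 100% = tunicamycin at 10 µg/mL and 0% = DMSO alone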
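Test system: CHO CHOP reporter cells. Input: 500 CHO-CHOP cells per well. Medium: F12 with 10% FBS. Technique: luciferase luminescence. Measure: percent activation relative to tunicamycin control. Dosing: 10 µM compound, 0.5% DMSO. Timing: 16-18 h cell attachment, then 6 h compound exposure, 37 °C.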
Beta apoptosis: beta cell apoptosis inhibition; INS-1E cytokine-induced death, ATP luminescence, 48 h; percent of positive-control rescue, neutral wells zero; protection from apoptosis, % (no concentration beside the values); hit rate 0.8% among 300,000;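 active = Every replicate reaches about 75%, or at least half do and their mean reaches it too, limit read from the data; inconclusive = At least half of replicates reach the limit but their mean does not; inactive = Under half of replicates reach the limit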;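 note: 0% = cytokine-treated negative control wells and 100% = positive control rescue; higher means more ATP so stronger rescue from cytokine killing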
* hit, by the source's call; ? = inconclusive; / = not tested or not shown. Only some compounds are listed: those with a hit (about 4.8% of all), similar ones and a draw of the others.

SMILES	SKKanGAS inh	XBP1 UPR activ	CSC inhib	Mdm2 MdmX PPI	CHOP UPR activ	Beta apoptosis
O=C(Nc1cccc(F)c1)c1c(F)c(F)c(F)c(F)c1F	11	-2	12	11	-3	3
COc1ccc(O)c(C(=O)c2cnc3nc4ccccc4n3c2)c1	17	/	55	/	/	83*
O=C(CCC1CCCC1)Nc1ccc(C(=O)NCc2cccnc2)cc1	-3	0	?	6	-3	100*
O=C(NN=C1C2CC3CC1CC(Cl)(C3)C2)c1ccccn1	1	-2	-12	7	2	-1
Cc1ccc2c(CN(C)Cc3ccc(Cl)cc3Cl)cc(=O)oc2c1	53*	1	-3	-1	1	1
Clc1ccc(COn2c(-c3ccccc3)nc3ccccc32)cc1	7	0	52	10	1	4
CCCc1ccc(-c2cc(C(=O)N/N=C/c3ccc([N+](=O)[O-])o3)c3ccccc3n2)cc1	96*	0	-14	22	3	12
Cc1cccc(-c2oc3ccccc3c2C#CCCCCO)c1	76*	2	101*	30	0	-1
COc1ccc(-n2c(=S)[nH]c3cc(C(=O)Nc4ccc(C)c(F)c4)ccc3c2=O)c(OC)c1	76*	-6	16	15	3	24
CN(CC(=O)Nc1ccc(F)cc1)C(=O)COC(=O)/C=C/c1ccccc1[N+](=O)[O-]	/	-4	-9	-18	-1	0
COc1ccc(C(C(=O)NC2CCCC2)N(Cc2cccnc2)C(=O)c2snc(C(N)=O)c2N)cc1OC (stereo not given)	7	-1	-11	15	0	0
Cc1ccc(OCCC(=O)OC(C)C(=O)Nc2ccc(Cl)cn2)cc1 (stereo not given)	9	-1	-6	0	1	5
C[N+]1=C(/C=C/Nc2ccccc2Cl)C(C)(C)c2ccccc21	6	-2	0	-13	1	99*
Cc1cc2n(n1)C(c1c[nH]c3ccccc13)Nc1ccccc1-2 (stereo not given)	63*	2	66	20	0	2
COc1ccc(-c2cc3nc[nH]c(=O)c3s2)cc1	56*	-2	3	-65	-1	2
Cc1c(NC(=O)c2ccc([N+](=O)[O-])o2)cccc1-c1nc2ncccc2o1	28	-1	?	29	20	6
CCCCC1CCC(C(=O)NCC(c2ccco2)N2CCOCC2)CC1 (stereo not given)	-1	-2	-2	16	0	5
O=C(CSc1n[nH]c(=O)n1C1CC1)c1c[nH]c2ccccc12	/	2	-8	23	1	6
Cc1cc(N2CCOCC2)n2ncc(-c3ccccc3)c2n1	-2	-4	-5	39	-5	100*
Cc1[nH]n(-c2ncc(-c3ccc(Cl)cc3)s2)c(=O)c1C(c1ccc(Cl)cc1)C(C#N)C#N (stereo not given)	97*	1	96*	-21	4	-2
Cc1ccc(C)c(Nc2nc3c(S(=O)(=O)c4ccccc4)nnn3c3ccccc23)c1	28	21	7	37	9	12
Cn1c(=O)c2cc(S(=O)(=O)Nc3cc(C(=O)O)cc(C(=O)O)c3)ccc2n(C)c1=O	-3	3	-2	5	10	-2
CC(C)(C)c1ccc(Oc2ccc(NC(=O)C3CC=CCC3C(=O)O)cc2)cc1 (stereo not given)	-10	-3	80*	-19	-1	2
Cc1ccccc1-n1cnc2cc(NCc3cccs3)ccc21	50*	7	30	32	2	-9
CCN(CC(=O)Nc1c(F)cccc1F)C(=O)c1cccc(S(=O)(=O)N2CCCCCC2)c1	/	-5	-19	-24	0	1
SMILES	SKKanGAS inh	XBP1 UPR activ	CSC inhib	Mdm2 MdmX PPI	CHOP UPR activ	Beta apoptosis
CS(=O)(=O)N(CC(=O)N/N=C/c1cccc2c1OCCO2)c1ccccc1Br	4	-4	-10	5	-1	-4
CCn1c(CC(=O)Nc2ccc(C)c(Cl)c2)nnc1SCc1ccc(Cl)c(Cl)c1	-4	-4	-8	-7	-3	-2
Cc1cc(NC2CCCC2)n2nc(C)c(-c3ccccc3)c2n1	0	-2	43	-16	9	11
Cc1cc(NC(=S)N(Cc2ccc(Cl)cc2)Cc2ccc(C(=O)O)cc2)ccc1Cl	64*	-4	5	1	1	-2
CCNC(=S)N(CCc1ccccc1C)Cc1cc2cc(OC)c(OC)cc2[nH]c1=O	4	3	15	14	-1	-6
N#Cc1ccc(C(=O)Nc2nnc(-c3ccccn3)o2)cc1	4	-3	-3	0	2	2
CCOc1ccc(NC(=O)COC(=O)Cn2cnc3ccccc32)cc1	/	-4	-6	35	-1	2
Cc1c(Cl)ccc2c(C(=O)Nc3cc(C(C)(C)C)on3)cc(-c3ccccn3)nc12	62*	25	-7	32	12	/
COc1ccccc1N1CCN(C2CCC(C)CC2)CC1 (stereo not given)	2	-3	-8	-2	1	4
COc1cc(S(=O)(=O)NCc2ccncc2)ccc1Br	1	-3	3	21	4	52
O=c1[nH]c(=O)n(C2C[C@H](O)[C@@H](CO)O2)cc1C(F)(F)F (stereo not given in full)	/	-5	76*	31	-2	7
CC(C)(C)c1ccc(CN(Cc2ccco2)Cc2nnnn2C2CCCC2)cc1	51*	2	-4	33	1	22
COc1ccc(NC(=O)Cc2nnc(SCC(=O)Nc3nccs3)n2C)cc1	1	-5	-10	7	-3	-7
C=CCN1C(=O)c2ccc(C(=O)N(C)CC(=O)Nc3ccccc3Br)cc2C1=O	27	-2	-7	-15	0	/
Cc1cc(Oc2ccc(Cl)cc2)nc(-c2ccccc2O)n1	53*	4	2	2	2	-2
CC1C(=O)C(C)C(c2cccc(Br)c2)NC1c1cccc(Br)c1 (stereo not given)	60*	-6	15	4	0	1
FC(F)(F)c1cnc(-c2cnc(-c3ccccn3)nc2)c(Cl)c1	56*	-5	-3	3	-4	7
O=C(NCC1CCCO1)/C(=C\c1cccc([N+](=O)[O-])c1)NC(=O)c1ccccc1 (stereo not given)	/	0	-13	17	-1	0
Cc1ccc(CNC(=O)CSc2nc(=O)n3ccccc3n2)cc1	-1	-2	-13	5	0	-2
CC[C@H]1OC(=O)[C@H](C)[C@@H](O[C@H]2C[C@@](C)(OC)[C@@H](O)[C@H](C)O2)[C@H](C)[C@@H](O[C@@H]2O[C@H](C)C[C@H](N(C)C)[C@H]2O)[C@](C)(O)C[C@@H](C)C(=NOCOCCOC)[C@H](C)[C@@H](O)[C@]1(C)O	107*	-2	1	30	2	-8
CC1=CC(C)(C)N2C(=O)C3(C(C#N)=C(N)Oc4cc(C)oc(=O)c43)c3cc(C)cc1c32 (stereo not given)	9	2	1	-4	-1	-1
CCCN(CC(=O)Nc1ccccc1Br)CC(=O)Nc1ccc(F)c(F)c1F	2	-1	-3	23	2	9
